Laboratory results reported in ChEMBL document CHEMBL1152300, “Ligand specificity of constitutive androstane receptor as probed by induced-fit docking and mutagenesis” (J Med Chem, 2008).
Values belong to the compound of their own block, whether it stands above or below them.

Tests used:
[1] = biological target: T1, Nuclear receptor subfamily 1 group I member 3 (Mus musculus, UniProt O35627, F171L); conditions: HEK293, mouse
[2] = biological target: T2, Nuclear receptor subfamily 1 group I member 3 (Mus musculus, UniProt O35627, Y336A); assay: Activation of mouse CAR Y336A mutant expressed in HEK293 cells at 10 uM by mammalian one-hybrid assay; format: cell-based; conditions: hek293, 10 µM
Outline: (§1)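 GAL4 DBD fused to mouse CAR LBD (residues 118-358), wild type or point mutant, cotransfected with UASx4-tk-luc reporter and pCMVβ into HEK293 cells. Cells cultured with DMSO (0.1% v/v) or compound (final 1, 2 or 10 µM). Lysed 24 h post-transfection. Luciferase normalized to β-galactosidase, expressed relative to empty GAL4 vector (=1.0). Mean ± SD, three independent experiments.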

[3] = biological target: T3, Nuclear receptor subfamily 1 group I member 3 (Mus musculus, UniProt O35627, N175A); assay: Decrease in steroid receptor coactivator 1 binding to mouse CAR N175A mutant […] at 10 uM by yeast two-hybrid assay; format: cell-based; conditions: read-out: Activity
Outline: (§2)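 Yeast expressing wild-type or mutant mouse CAR LBD plus SRC-1, selected on SD plates lacking leucine and tryptophan. Pooled colonies treated with DMSO or compound for 3.5 h. β-Galactosidase activity normalized to cell density. Reference is wild-type CAR + SRC-1 with DMSO (=100). Mean ± SD of two independent determinations, each in triplicate.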

[4] = biological target: T4, Nuclear receptor subfamily 1 group I member 3 (Mus musculus, UniProt O35627); assay: Activation of wild type mouse CAR expressed in HEK293 cells at 10 uM by mammalian one-hybrid assay; conditions: hek293, 10 µM
T4 sequence (O35627 whole entry): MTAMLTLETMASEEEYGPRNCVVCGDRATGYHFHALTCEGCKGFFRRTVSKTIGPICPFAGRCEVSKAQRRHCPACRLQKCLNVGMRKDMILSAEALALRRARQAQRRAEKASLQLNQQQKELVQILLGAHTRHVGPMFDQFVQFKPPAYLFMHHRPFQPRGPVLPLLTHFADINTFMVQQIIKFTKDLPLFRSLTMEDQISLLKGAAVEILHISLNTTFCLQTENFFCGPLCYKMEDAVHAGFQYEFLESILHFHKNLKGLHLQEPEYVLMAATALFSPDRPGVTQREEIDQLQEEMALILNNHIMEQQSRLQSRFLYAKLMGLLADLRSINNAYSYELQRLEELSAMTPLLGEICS

[5] = biological target: T4, Nuclear receptor subfamily 1 group I member 3; assay: Increase in nuclear co-repressor receptor binding to wild type mouse CAR expressed in HEK293 cells at 10 uM by yeast two-hybrid assay; conditions: hek293, 10 µM
[6] = biological target: T2, Nuclear receptor subfamily 1 group I member 3; assay: Decrease in nuclear co-repressor receptor binding to mouse CAR Y336A mutant […] at 2 uM by yeast two-hybrid assay; format: cell-based; conditions: read-out: Activity
Outline: (§3)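 Yeast two-hybrid: yeast expressing wild-type or mutant mouse CAR LBD plus SRC-1 or NCoR, selected on SD medium lacking Leu and Trp. Pooled colonies treated with DMSO or test chemical for 3.5 h. β-Galactosidase normalized to cell density. SRC-1 reference: wild-type + DMSO = 100. NCoR reference: 10 µM androstenol = 100. Mean ± SD, two independent determinations, each in triplicate.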

[7] = biological target: Nuclear receptor subfamily 1 group I member 3 (Mus musculus, UniProt O35627, I252L); assay: Effect on steroid receptor coactivator 1 binding to mouse CAR I252L mutant […] at 2 uM by yeast two-hybrid assay; format: cell-based; conditions: read-out: Activity
Outline: as §3

[8] = biological target: T3, Nuclear receptor subfamily 1 group I member 3; assay: Decrease in nuclear co-repressor receptor binding to mouse CAR N175A mutant […] at 2 uM by yeast two-hybrid assay; format: cell-based; conditions: read-out: Activity
Outline: as §3

[9] = biological target: T1, Nuclear receptor subfamily 1 group I member 3; assay: Effect on steroid receptor co-activator 1 binding to mouse CAR F171L mutant […] at 2 uM by yeast two-hybrid assay; format: cell-based; conditions: read-out: Activity
Outline: as §3

[10] = biological target: Nuclear receptor subfamily 1 group I member 3 (Mus musculus, UniProt O35627, S251L); assay: Decrease in mouse CAR S251L mutant activation expressed in HEK293 cells at 2 uM by mammalian one-hybrid assay; format: cell-based; conditions: read-out: Activity
Outline: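 GAL4-DBD fused to mouse CAR LBD (residues 118-358), wild-type or point mutant, cotransfected with UASx4-tk-luc reporter and pCMVβ into HEK293 cells. Cells were exposed to final 1 µM, 2 µM or 10 µM test chemical, or 0.1% v/v DMSO, for 24 h after transfection. Luciferase was normalized to β-galactosidase and set against empty GAL4 vector (=1.0). Mean ± standard deviation, three independent experiments.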

[11] = biological target: T1, Nuclear receptor subfamily 1 group I member 3; assay: Effect on nuclear co-repressor receptor binding to mouse CAR F171L mutant […] at 1 uM by yeast two-hybrid assay; format: cell-based; conditions: read-out: Activity
Outline: as §2, with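 “NCoR,” for “SRC-1,”, “10 µM androstenol” for “wild-type CAR + SRC-1 with DMSO”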

[12] = biological target: T2, Nuclear receptor subfamily 1 group I member 3; assay: Effect on nuclear co-repressor receptor binding to mouse CAR Y336A mutant […] at 1 uM by yeast two-hybrid assay; format: cell-based; conditions: read-out: Activity
Outline: as §2, with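 “NCoR,” for “SRC-1,”, “10 µM androstenol” for “wild-type CAR + SRC-1 with DMSO”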

[13] = biological target: T3, Nuclear receptor subfamily 1 group I member 3; assay: Effect on nuclear co-repressor receptor binding to mouse CAR N175A mutant […] at 1 uM by yeast two-hybrid assay; format: cell-based; conditions: read-out: Activity
Outline: as §2, with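 “NCoR,” for “SRC-1,”, “10 µM androstenol” for “wild-type CAR + SRC-1 with DMSO”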

[14] = biological target: Nuclear receptor subfamily 1 group I member 3 (Mus musculus, UniProt O35627, L253F); assay: Effect on nuclear co-repressor receptor binding to mouse CAR L253F mutant […] at 1 uM by yeast two-hybrid assay; format: cell-based; conditions: read-out: Activity
Outline: as §2, with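 “NCoR,” for “SRC-1,”, “10 µM androstenol” for “wild-type CAR + SRC-1 with DMSO”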

[15] = biological target: Nuclear receptor subfamily 1 group I member 3 (Mus musculus, UniProt O35627, L353A); assay: Effect on nuclear co-repressor receptor binding to mouse CAR L353A mutant […] at 1 uM by yeast two-hybrid assay; format: cell-based; conditions: read-out: Activity
Outline: as §2, with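 “NCoR,” for “SRC-1,”, “10 µM androstenol” for “wild-type CAR + SRC-1 with DMSO”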

[16] = biological target: T5, Nuclear receptor subfamily 1 group I member 3 (Mus musculus, UniProt O35627, L212A); assay: Effect on nuclear co-repressor receptor binding to mouse CAR L212A mutant […] at 1 uM by yeast two-hybrid assay; format: cell-based; conditions: read-out: Activity
Outline: as §2, with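 “NCoR,” for “SRC-1,”, “10 µM androstenol” for “wild-type CAR + SRC-1 with DMSO”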

[17] = biological target: Nuclear receptor subfamily 1 group I member 3 (Mus musculus, UniProt O35627, T350M); assay: Decrease in steroid receptor coactivator 1 binding to mouse CAR T350M mutant […] at 1 uM by yeast two-hybrid assay; format: cell-based; conditions: read-out: Activity
Outline: as §2

[18] = biological target: Nuclear receptor subfamily 1 group I member 3 (Mus musculus, UniProt O35627, H213A); assay: Effect on nuclear co-repressor receptor binding to mouse CAR H213A mutant […] at 1 uM by yeast two-hybrid assay; format: cell-based; conditions: read-out: Activity
Outline: as §2, with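 “NCoR,” for “SRC-1,”, “10 µM androstenol” for “wild-type CAR + SRC-1 with DMSO”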

[19] = biological target: T5, Nuclear receptor subfamily 1 group I member 3; assay: Activation of mouse CAR L212A mutant expressed in HEK293 cells at 1 uM by mammalian one-hybrid assay; format: cell-based; conditions: hek293, 1 µM
Outline: as §1

T3 sequence (O35627 whole entry N175A, the tested form may be a part): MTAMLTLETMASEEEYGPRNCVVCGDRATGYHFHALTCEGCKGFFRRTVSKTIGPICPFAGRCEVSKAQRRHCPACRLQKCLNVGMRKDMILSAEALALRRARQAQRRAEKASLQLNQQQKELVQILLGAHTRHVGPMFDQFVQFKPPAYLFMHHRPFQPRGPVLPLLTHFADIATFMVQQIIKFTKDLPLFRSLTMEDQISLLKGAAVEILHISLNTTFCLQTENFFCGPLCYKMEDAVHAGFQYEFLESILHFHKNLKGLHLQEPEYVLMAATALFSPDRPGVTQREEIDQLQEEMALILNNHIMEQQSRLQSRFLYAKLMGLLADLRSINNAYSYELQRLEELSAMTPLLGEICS
T1 sequence (O35627 whole entry F171L): as the sequence (O35627 whole entry N175A, the tested form may be a part) above, with F171L, A175N counted along it
T2 sequence (O35627 whole entry Y336A, the tested form may be a part): as the sequence (O35627 whole entry N175A, the tested form may be a part) above, with A175N, Y336A counted along it
T5 sequence (O35627 whole entry L212A): as the sequence (O35627 whole entry N175A, the tested form may be a part) above, with A175N, L212A counted along it
Chain of Nuclear receptor subfamily 1 group I member 3 (Mus musculus, UniProt O35627, L253F) (O35627 whole entry L253F): as the sequence (O35627 whole entry N175A, the tested form may be a part) above, with A175N, L253F counted along it
Chain of Nuclear receptor subfamily 1 group I member 3 (Mus musculus, UniProt O35627, H213A) (O35627 whole entry H213A): as the sequence (O35627 whole entry N175A, the tested form may be a part) above, with A175N, H213A counted along it
Chain of Nuclear receptor subfamily 1 group I member 3 (Mus musculus, UniProt O35627, S251L) (O35627 whole entry S251L, the tested form may be a part): as the sequence (O35627 whole entry N175A, the tested form may be a part) above, with A175N, S251L counted along it
Chain of Nuclear receptor subfamily 1 group I member 3 (Mus musculus, UniProt O35627, I252L) (O35627 whole entry I252L): as the sequence (O35627 whole entry N175A, the tested form may be a part) above, with A175N, I252L counted along it
Chain of Nuclear receptor subfamily 1 group I member 3 (Mus musculus, UniProt O35627, T350M) (O35627 whole entry T350M): as the sequence (O35627 whole entry N175A, the tested form may be a part) above, with A175N, T350M counted along it
Chain of Nuclear receptor subfamily 1 group I member 3 (Mus musculus, UniProt O35627, L353A) (O35627 whole entry L353A): as the sequence (O35627 whole entry N175A, the tested form may be a part) above, with A175N, L353A counted along it

SMILES: COc1ccc(C(c2ccc(OC)cc2)C(Cl)(Cl)Cl)cc1 [METHOXYCHLOR]
activity at 10 µM [1]: < 50% | Activity [2]: < 50% | inhibition at 10 µM [3]: ≥ 50%

Activity [4]: 40%
SMILES: COc1ccc(C(=O)CCCc2ccccc2)cc1

SMILES: C[C@]12CC[C@@H](O)C[C@@H]1CC[C@@H]1[C@@H]2CC[C@]2(C)C=CC[C@@H]12 [ANDROSTENOL]
FC [5]: 49

inhibition at 2 µM [6]: ≥ 50% | activity at 2 µM [7]: < 50% | inhibition at 2 µM [8]: < 50% | activity at 2 µM [9]: ≥ 50% | inhibition at 2 µM [10]: < 50%
SMILES: Clc1ccccc1C(c1ccccc1)(c1ccccc1)n1ccnc1 [CLOTRIMAZOLE]

SMILES: Clc1cnc(Oc2ccc(Oc3ncc(Cl)cc3Cl)cc2)c(Cl)c1
activity at 1 µM [11]: < 50% | activity at 1 µM [12]: < 50% | activity at 1 µM [13]: < 50% | activity at 1 µM [14]: < 50% | activity at 1 µM [15]: < 50% | activity at 1 µM [16]: < 50% | inhibition at 1 µM [17]: ≥ 50% | activity at 1 µM [18]: < 50% | Activity [19]: < 50%
